Source: PubChem
Shown are actives, neighbours in structure and some others; about 4% of the full set was active somewhere.
TAAR1 antagonist – human TAAR1 antagonists, primary screen, Fluo-8 calcium fluorescence, CHO RD-HGA16 cells; antagonist; inhibition, % at 3 µM; hit rate 1.5% among 360,000; Trace amine-associated receptor 1 (Homo sapiens), Q96RJ0;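 active = inhibition above a per-plate cutoff, the mean inhibition of test compounds on that plate plus 3 SD, cut at about 49% in these data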;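 also: 0% = DMSO plus EC80 beta-PEA response and 100% = DMSO alone without agonist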
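System: CHO RD-HGA16 cells bearing hTAAR1. Reagent: EC80 β-phenethylamine stimulus. Schedule: seeding 17-24 h prior, 75-min 37 °C, 30-min RT dye loading. Signal: Fluo-8 intracellular calcium dye fluorescence, real-time kinetic reads. Read-out: % inhibition from peak post-agonist over basal fluorescence ratio. Benchmarks: vehicle wells and EC80 agonist wells. Replicates: n of 1.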
OX1R antag-1 – antagonists of human orexin 1 receptor (OX1R). hit rate 1.8% among 330,000. OX1R-expressing cells, FRET antagonist read-out. AID 485270, 2010. Orexin/Hypocretin receptor type 1 (Homo sapiens), O43613. inhibition, % at 6.6 µM; in the data active = inhibition mostly above about 38%, no sharp cut-off; inactive = mostly below about 40%;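 also: 0% = agonist challenge alone and 100% = reference antagonist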
Target sequence (O43613 whole entry, looked up): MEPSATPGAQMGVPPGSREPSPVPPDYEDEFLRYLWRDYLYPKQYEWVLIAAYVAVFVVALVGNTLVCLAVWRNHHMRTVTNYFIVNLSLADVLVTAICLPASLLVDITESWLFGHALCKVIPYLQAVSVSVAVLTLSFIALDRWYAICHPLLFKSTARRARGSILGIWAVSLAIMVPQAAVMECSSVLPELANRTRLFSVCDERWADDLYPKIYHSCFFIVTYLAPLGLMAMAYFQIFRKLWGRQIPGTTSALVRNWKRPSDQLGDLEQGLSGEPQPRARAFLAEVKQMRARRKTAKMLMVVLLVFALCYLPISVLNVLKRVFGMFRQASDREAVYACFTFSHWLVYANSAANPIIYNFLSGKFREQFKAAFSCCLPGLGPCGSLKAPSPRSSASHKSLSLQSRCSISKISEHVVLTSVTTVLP
TAAR1 agonist – human TAAR1 agonists, primary screen, Fluo-8 calcium fluorescence, CHO RD-HGA16 cells; activation, % at 3 µM; Trace amine-associated receptor 1 (Homo sapiens), Q96RJ0; vehicle wells 0%, saturating PEA agonist 100%; hit rate 0.99% among 360,000;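 active = activation above the mean activation of all test compounds in the run plus 3 SD, cut at about 38% in these data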
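Benchmarks: low control DMSO, high control PEA (EC100); System: CHO RD-HGA16 cells carrying human TAAR1 plus Gα16; Detection: Fluo-8 fluorescence, 5 s baseline then 140 s kinetic read; Schedule: 17-24 h plating, Fluo-8 75 min 37 °C, 30 min RT; Read-out basis: % activation from peak over basal fluorescence ratio, DMSO-to-PEA scaled.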
OX1R antag-2 – OX1R (HCRTR1) antagonists, primary screen, fluorescence, CHO/OX1R cells, Fluo-8 calcium, orexin A; inhibition, % at 5 µM; Fluo-8 calcium fluorescence; Orexin/Hypocretin receptor type 1 (Homo sapiens), O43613; hit rate 0.43% among 330,000;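 active = inhibition above its plate's threshold, mean inhibition of all tested compounds on the plate plus 3 SD, cut at about 37% in these data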;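 also: 0% = orexin A challenge wells and 100% = SB-334867-A antagonist wells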
CHO parental Ca – ATP-evoked calcium signal inhibitors, parental CHO, primary screen, counter-screen for OX1R antagonist project, cell-based, fluorescence, Fluo-8 calcium dye | hit rate 0.63% among 330,000 | AID 463079, 2010 | parental CHO-K1, ATP-induced calcium, Fluo-8 fluorescence | inhibition, % at 5.6 µM;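 active = inhibition above that plate's mean sample inhibition plus 3 SD, cut at about 26% in these data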;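 also: 0% = ATP-challenged DMSO wells and 100% = DMSO wells without ATP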
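Measured by: calcium-sensitive Fluo-8 fluorescence / Test system: CHO parental line / Controls: ATP-challenged DMSO wells low, unchallenged DMSO wells high / Measure: % inhibition / Compound: single nominal dose of 5.6 µM per compound / Replicates: single well per compound, no replicates / Reagent: ATP as calcium-mobilizing challenge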
* hit, by the source's call.

Cn1c(SCC(=O)Nc2cccc(F)c2)nc2c(c1=O)SCC2 was read as TAAR1 antagonist 18, OX1R antag-1 22, TAAR1 agonist 2, OX1R antag-2 -6 and CHO parental Ca 7.
For COc1ccc(OC)c(CNn2c(-c3cccc(C)c3)nc3ccccc3c2=O)c1 the results were TAAR1 antagonist 17, OX1R antag-1 50*, TAAR1 agonist 12, OX1R antag-2 6 and CHO parental Ca -26.
For c1ccc2c(CCNc3ncnc4nc[nH]c34)c[nH]c2c1 the results were TAAR1 antagonist 59*, OX1R antag-1 13, TAAR1 agonist 10, OX1R antag-2 -9 and CHO parental Ca 4.
CN(NS(=O)(=O)c1ccc(Br)cc1)c1nc(C(F)(F)F)nc2ccccc12 was read as TAAR1 antagonist 3, OX1R antag-1 63*, TAAR1 agonist 10, OX1R antag-2 -17 and CHO parental Ca 17.
Cc1ccc(NC(=O)C2CCN(S(=O)(=O)c3ccc4c(c3)NC(=O)C(C)S4)CC2)c(C)c1 (stereo not drawn) was read as TAAR1 antagonist -1, OX1R antag-1 4, TAAR1 agonist 6, OX1R antag-2 -24 and CHO parental Ca -17.
`CN(C)S(=O)(=O)c1ccc(NC(=O)N2CCN(c3cccc(C(F)(F)F)c3)CC2)cc1` gave TAAR1 antagonist 9, OX1R antag-1 34, TAAR1 agonist 34, OX1R antag-2 48* and CHO parental Ca 39*.
Cc1csc(NC(=O)COCC(=O)O)c1-c1nc2ccccc2s1 was read as TAAR1 antagonist 3, OX1R antag-1 53*, TAAR1 agonist 1, OX1R antag-2 7 and CHO parental Ca -2.
`COc1cccc(C(=O)Nc2ccccc2)c1` gave TAAR1 antagonist -7, OX1R antag-1 25, TAAR1 agonist 15, OX1R antag-2 -13 and CHO parental Ca -3.
O=C(Nc1ccc(S(=O)(=O)N2CCCC2)cc1)c1ccc(CN2CCc3ccccc3C2)cc1 was read as TAAR1 antagonist 21, OX1R antag-1 27, TAAR1 agonist 9, OX1R antag-2 49* and CHO parental Ca 38*.
Screening Cc1cc(C(=O)Cn2nc(C(=O)O)c3ccccc3c2=O)c(C)n1CCc1ccc(Cl)cc1 returned TAAR1 antagonist 11, OX1R antag-1 49*, TAAR1 agonist 1, OX1R antag-2 13 and CHO parental Ca -15.
Screening c1ccc(-c2cn3c(n2)-c2ccccc2C3)cc1 returned TAAR1 antagonist -2, OX1R antag-1 22, TAAR1 agonist -2, OX1R antag-2 -7 and CHO parental Ca 9.
Screening Cc1ccc(Cl)cc1N1CCN(C(=O)c2cc3c(=O)[nH]c4ccccc4c3n2C)CC1 returned TAAR1 antagonist 51*, OX1R antag-1 17, TAAR1 agonist 19, OX1R antag-2 40 and CHO parental Ca 45*.
CC(C(=O)OCC(=O)N(C)C1(C#N)CCCCC1)N1C(=O)c2ccccc2C1=O (stereo not drawn) was read as TAAR1 antagonist -15, OX1R antag-1 5, TAAR1 agonist 1, OX1R antag-2 -25 and CHO parental Ca -8.
Screening C[C@@H]1CN([C@@H](C)CO)C(=O)c2cccc(NS(C)(=O)=O)c2O[C@H]1CN(C)C(=O)Nc1ccc(F)cc1 returned TAAR1 antagonist -5, OX1R antag-1 2, TAAR1 agonist 3, OX1R antag-2 -21 and CHO parental Ca -9.
`CCNc1c2c3c(cccc3n(C)c1=O)C(=O)c1ccccc1-2` gave OX1R antag-1 30, OX1R antag-2 89* and CHO parental Ca 69*.
Cc1ccc(C(=O)OCC(=O)N2CCCC2)cc1 was read as TAAR1 antagonist -17, OX1R antag-1 5, TAAR1 agonist -1, OX1R antag-2 -7 and CHO parental Ca 5.
`CCN(CC)C(=O)Cn1cc(S(=O)(=O)CC(=O)NCc2ccc(C)cc2)c2ccccc21` gave TAAR1 antagonist 9, OX1R antag-1 13, TAAR1 agonist -1, OX1R antag-2 -21 and CHO parental Ca -29.
Screening Cc1ccc(S(=O)(=O)N2CCCC2)s1 returned TAAR1 antagonist -8, OX1R antag-1 4, TAAR1 agonist 0, OX1R antag-2 -5 and CHO parental Ca 2.
Cc1ccc(-c2cc(C(=O)N3CCN(c4ncccn4)CC3)c3cc(Br)ccc3n2)o1 was read as TAAR1 antagonist 59*, OX1R antag-1 4, TAAR1 agonist 24, OX1R antag-2 -15 and CHO parental Ca -12.
Screening Cc1ccc(-c2nc(-c3ccncc3)no2)cc1 returned TAAR1 antagonist -28 and TAAR1 agonist 5.
For O=C(OCC(=O)N1CCOCC1)c1cc(=O)[nH]c2ccccc12 the results were TAAR1 antagonist -6, OX1R antag-1 35*, TAAR1 agonist 1, OX1R antag-2 -13 and CHO parental Ca -11.
CCOc1ccc(Br)cc1CC(=O)O was read as TAAR1 antagonist -1, OX1R antag-1 17, TAAR1 agonist 5, OX1R antag-2 -15 and CHO parental Ca -24.
`Cc1cc(C)nc(SCc2ccc(C(=O)N/N=C/C3CCCCC3)cc2)n1` gave TAAR1 antagonist 3, OX1R antag-1 29, TAAR1 agonist 1, OX1R antag-2 -34 and CHO parental Ca -12.
COC(=O)CN1C(=O)S/C(=C/c2ccc(N3CCCCC3)o2)C1=O was read as TAAR1 antagonist 60*, OX1R antag-1 12, TAAR1 agonist 100*, OX1R antag-2 5 and CHO parental Ca -2.
For Cc1ccc(S(=O)(=O)NCC(=O)N2CCOCCOCCOCC2)cc1 the results were TAAR1 antagonist -12, OX1R antag-1 13, TAAR1 agonist 1, OX1R antag-2 -1 and CHO parental Ca -7.
`N=c1c(S(=O)(=O)c2ccccc2)cc2c(=O)n3ccccc3nc2n1CCCN1CCOCC1` gave TAAR1 antagonist -4, OX1R antag-1 46*, TAAR1 agonist 1, OX1R antag-2 -17 and CHO parental Ca -12.
Screening COc1ccc2nc(NC(=O)Nc3cccc4ccccc34)sc2c1 returned TAAR1 antagonist -1, OX1R antag-1 42*, TAAR1 agonist 5, OX1R antag-2 -14 and CHO parental Ca 5.
Cc1cc(C)c(O)c(-c2cc(C(=O)Nc3cccnc3)[nH]n2)c1 was read as TAAR1 antagonist 36, OX1R antag-1 44*, TAAR1 agonist 4, OX1R antag-2 26 and CHO parental Ca 3.
